pIC50, pKi: −log10 of the molar value.
Columns and labels:
Escherichia coli [1] = assay: Inhibition of Escherichia coli OGDHc E1 subunit assessed as DCPIP reduction at 250 uM preincubated for 60 mins followed by […] addition using 125 uM ThDP as substrate by microplate reader analysis
Escherichia coli [2] = assay: Inhibition of Escherichia coli OGDHc E1 subunit assessed as DCPIP reduction at 250 uM preincubated for 60 mins followed by […] addition using 50 uM ThDP as substrate by microplate reader analysis
Summary of the method: (§1)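 Single-point preliminary screen with compound at 250 μM and ThDP at 50 μM. Values are means of three technical replicates.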

Aerococcus viridans [3] = assay: Inhibition of Aerococcus viridans pyruvate oxidase at 250 uM preincubated for 30 mins followed by pyruvate addition using 125 uM ThDP as substrate by microplate reader analysis
Aerococcus viridans [4] = assay: Inhibition of Aerococcus viridans pyruvate oxidase at 250 uM preincubated for 30 mins followed by pyruvate addition using 50 uM ThDP as substrate by microplate reader analysis; summary of the method: as §1
Plasmodium falciparum [5] = assay: Antiplasmodial activity against Plasmodium falciparum 3D7 infected in human erythrocyte assessed as intraerythrocytic growth inhibition in thiamine-free medium by [3H]-hypoxanthine incorporation assay; type: functional, organism-based; conditions: 3D7, Erythrocyte
Plasmodium falciparum [6] = assay: Antiplasmodial activity against Plasmodium falciparum 3D7 infected in human erythrocyte assessed as intraerythrocytic growth inhibition in presence thiamine-rich medium by [3H]-hypoxanthine incorporation assay; type: functional, organism-based; conditions: 3D7, Erythrocyte
Plasmodium falciparum [7] = assay: Antiplasmodial activity against chloroquine-sensitive Plasmodium falciparum 3D7 infected in human erythrocyte assessed as inhibition of parasite proliferation in thiamine free medium by SYBR-Safe assay; type: functional, organism-based; conditions: 3D7, Erythrocyte
Summary of the method: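 3D7 parasites in human erythrocytes cultured in thiamine-free medium with a range of compound concentrations. […] Means come from three independent experiments, each run in three technical replicates.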

Plasmodium falciparum [8] = assay: Antiplasmodial activity against chloroquine-sensitive Plasmodium falciparum 3D7 infected in human erythrocyte assessed as inhibition of parasite proliferation in presence of 297uM thiamine by SYBR-Safe assay; type: functional, organism-based; conditions: 3D7, Erythrocyte
Summary of the method: (§2)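 P. falciparum 3D7-infected erythrocytes were exposed to compound in culture medium with added thiamine, 2.97 μM or 297 μM. Proliferation was read as parasite DNA by SYBR-Safe assay.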

Plasmodium falciparum [9] = assay: Antiplasmodial activity against chloroquine-sensitive Plasmodium falciparum 3D7 infected in human erythrocyte assessed as inhibition of parasite proliferation in presence of 2.97uM thiamine by SYBR-Safe assay; type: functional, organism-based; conditions: 3D7, Erythrocyte; summary of the method: as §2
[10] = molecular target: T1, Pyruvate dehydrogenase E1 component subunit alpha, somatic form, mitochondrial (Sus scrofa, UniProt P29804); assay: Inhibition of porcine PDHc E1-subunit assessed as inhibition constant preincubated for 30 mins followed by pyruvate addition using 10 uM ThDP as substrate by microplate reader analysis
T1 sequence (P29804 whole entry): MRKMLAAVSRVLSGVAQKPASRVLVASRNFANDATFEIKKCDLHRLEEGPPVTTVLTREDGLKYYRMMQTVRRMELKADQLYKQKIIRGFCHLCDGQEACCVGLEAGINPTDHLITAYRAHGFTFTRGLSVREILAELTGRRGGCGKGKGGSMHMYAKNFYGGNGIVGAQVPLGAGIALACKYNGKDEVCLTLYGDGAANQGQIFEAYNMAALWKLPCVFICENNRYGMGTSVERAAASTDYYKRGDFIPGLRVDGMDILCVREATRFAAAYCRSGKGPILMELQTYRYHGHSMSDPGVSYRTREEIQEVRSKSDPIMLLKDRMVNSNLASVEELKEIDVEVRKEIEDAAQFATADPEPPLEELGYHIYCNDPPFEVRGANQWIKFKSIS

[11] = molecular target: T1, Pyruvate dehydrogenase E1 component subunit alpha, somatic form, mitochondrial; assay: Inhibition of porcine PDHc E1-subunit assessed as DCPIP reduction preincubated for 30 mins followed by pyruvate addition using 10 uM ThDP as substrate by microplate reader analysis

inhibition (Escherichia coli [1]) [%] | inhibition (Escherichia coli [2]) [%] | inhibition (Aerococcus viridans [3]) [%] | inhibition (Aerococcus viridans [4]) [%] | Compound | other results
< 20 | < 20 | < 20 | < 20 | Cc1ncc(Cn2cc(CCCCn3cc(-c4ccccc4)nn3)nn2)c(N)n1 | –
< 20 | – | < 20 | < 20 | Cc1ncc(Cn2cc(CCn3cc(-c4ccc(F)cc4)nn3)nn2)c(N)n1 | –
< 20 | < 20 | < 20 | < 20 | Cc1ncc(Cn2cc(CCCn3cc(-c4ccccc4)nn3)nn2)c(N)n1 | –
< 20 | – | < 20 | < 20 | COc1ccc(-c2cn(CCc3cn(Cc4cnc(C)nc4N)nn3)nn2)cc1 | –
– | – | – | – | Cc1ncc(C[n+]2csc(CCO)c2C)c(O)n1 | pIC50 (Plasmodium falciparum [5]): 4.96; pIC50 (Plasmodium falciparum [6]): 5.28; pIC50 (Plasmodium falciparum [7]): 4.96; pIC50 (Plasmodium falciparum [8]): 2.26; pIC50 (Plasmodium falciparum [9]): 2.28
– | – | – | – | Cc1ncc(Cn2cc(CCCCC(=O)NO)nn2)c(N)n1 | pKi [10]: 7.40; pIC50 (Plasmodium falciparum [7]): 5.52; pIC50 [11]: 5.10
< 20 | < 20 | < 20 | < 20 | Cc1ncc(Cn2cc(CCCn3cc(-c4ccc(F)cc4)nn3)nn2)c(N)n1 | –
< 20 | < 20 | < 20 | < 20 | COc1ccc(-c2cn(CCCc3cn(Cc4cnc(C)nc4N)nn3)nn2)cc1 | –
< 20 | < 20 | < 20 | < 20 | COc1ccc(-c2cn(CCCCc3cn(Cc4cnc(C)nc4N)nn3)nn2)cc1 | pIC50 [11]: 5.22
– | – | – | – | Cc1ncc(Cn2cc(CCCC(=O)NO)nn2)c(N)n1 | pKi [10]: 7.35; pIC50 [11]: 5.05
< 20 | – | < 20 | – | Cc1ncc(Cn2cc(CCn3cc(-c4ccccc4)nn3)nn2)c(N)n1 | –
< 20 | < 20 | < 20 | < 20 | Cc1ncc(Cn2cc(CCCCn3cc(-c4ccc(F)cc4)nn3)nn2)c(N)n1 | –

From ChEMBL document CHEMBL5257137, “Inhibition of Thiamine Diphosphate-Dependent Enzymes by Triazole-Based Thiamine Analogues” (ACS Med Chem Lett, 2023)
